Drawing on ChEMBL document CHEMBL4414566, “Cytotoxicity and Anti-inflammatory Properties of Apigenin-Derived Isolaxifolin” (J Nat Prod, 2019), this text covers Activity and viability for one compound.

Test [1] deals with MDA-MB-231. The test is described as follows: Induction of apoptosis in human MDA-MB-231 cells assessed as increase in nuclear chromatin condensation incubated for 48 hrs by Hoechst 33258 staining based fluorescence microscopic method. In kind it is functional, cell-based. In a few lines: (§1)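 MDA-MB-231 cells were grown 24 h and treated with 8.6, 12.4 or 17.3 μM for 48 h. They were then fixed 10 min, washed three times in PBS and stained 5 min with Hoechst 33258. Nuclear condensation was imaged by fluorescence microscopy (excitation 350 nm, emission 460 nm).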

The subject of test [2] is MDA-MB-231. The test is described as follows: Induction of mitochondrial membrane potential loss in human MDA-MB-231 cells assessed as cell population with intact mitochondrial membrane potential by measuring red fluorescence at 8.6 uM incubated for 48 hrs by JC1 staining based flow cytometric analysis (reference value: 92.04%). In kind it is functional. The method, boiled down:
(§2)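 MDA-MB-231 cells in DMEM/10% FBS exposed 48 h to 0, 8.6, 12.4 or 17.3 μM. Harvested cells stained with JC-1 for 15 min in the dark, then analysed by flow cytometry. Excitation 488 nm; green emission read at 525 nm, red at 590 nm. Output given as percent green-to-red fluorescence intensity ratio. Triplicate, mean ± SD.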
In general terms: A flow cytometer gives signals particle by particle.

Test [3] relates to RAW264.7. The experiment in a line: Antiinflammatory activity in mouse RAW264.7 cells assessed as reduction in LPS-induced IL6 production at 0.8 to 3.1 uM preincubated with LPS for 24 hrs followed by compound addition and measured after 24 hrs by ELISA. In kind it is functional, cell-based. The method, boiled down:
(§3)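 Murine RAW 264.7 macrophages, 1 × 10^5/well, 4 h settling, then LPS (1.0 μg/mL) for 24 h. Medium was swapped for test solutions (0.8–3.1 μM or 2.3–9.2 μM), or DXM 254.8 μM as positive control, for another 24 h. Secreted NO was measured by Griess assay; TNF-α and IL-6 by ELISA. Run in triplicate, mean ± SD.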
Background: In an ELISA, binding on a coated surface is turned into a signal by an enzyme label.

Test [4] relates to MDA-MB-231. The experiment in a line: Induction in apoptosis in human MDA-MB-231 cells assessed as apoptotic cell bodies formation at 17.3 uM incubated for 48 hrs by Hoechst 33258 staining based fluorescence microscopic method. In kind it is functional. The method, boiled down: as §1
In another test the test system is HCT-116. The test is described as follows: Antiproliferative activity against human HCT116 cells assessed as cell viability at >34.6 uM incubated for 48 hrs by methylene blue assay relative to control. In kind it is functional. The method, boiled down:
(§4)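 MDA-MB-231, MCF-7, HepG2 and LNCaP cells were grown in DMEM; HCT-116 and LO-2 in RPMI-1640; all with 10% FBS at 37 °C, 5% CO2. Cells seeded at 1.5 × 10^5 cells/mL and incubated overnight (~12 h), then exposed to 6.2–30.9 μM or 23.1–185.0 μM (final DMSO <0.1%) for 48 h. Read by methylene blue staining; viability = Abs treated/Abs untreated × 100%, triplicate.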

Test [5] has as its system MDA-MB-231. The experiment in a line: Induction of mitochondrial membrane potential loss in human MDA-MB-231 cells incubated for 48 hrs by JC1 staining based flow cytometric analysis. In kind it is functional, cell-based. In a few lines: as §2
Test [6] has as its system MDA-MB-231. The experiment in a line: Induction of apoptosis in human MDA-MB-231 cells assessed as late apoptotic cells at 12.4 uM incubated for 48 hrs by annexin V-FITC/PI based flow cytometric analysis (Rvb= 2.82%). In kind it is functional.
In test [7] the test system is MDA-MB-231. The experiment in a line: Induction of apoptosis in human MDA-MB-231 cells assessed as viable cells at 12.4 uM incubated for 48 hrs by annexin V-FITC/PI based flow cytometric analysis (Rvb= 96.21%). As to conditions: MDA-MB-231, 48 h, read-out: Activity. In kind it is functional.
For test [8], the system named is MDA-MB-231. The experiment in a line: Induction of cell cycle arrest in human MDA-MB-231 cells assessed as accumulation of cells at G2/M phase at 8.6 uM incubated for 48 hrs by PI/RNase staining based flow cytometric analysis (reference value: 10.4%). In kind it is functional. In a few lines: (§5)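 Cell-cycle analysis: MDA-MB-231 cells were preincubated 24 h, then treated with 8.6, 12.4 or 17.3 μM for 48 h. Cells were pelleted, fixed in 75% ethanol at −20 °C overnight, and stained with PI/RNase for 15 min in the dark at ambient temperature. About 10 000 cells per well were analyzed by flow cytometry for DNA content.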

Test [9] relates to MDA-MB-231. The experiment in a line: Induction of cell cycle arrest in human MDA-MB-231 cells assessed as accumulation of cells at G0/G1 phase at 8.6 uM incubated for 48 hrs by PI/RNase staining based flow cytometric analysis (reference value: 50.4%). In kind it is functional. The method, boiled down:
as §5

Test [10] concerns MDA-MB-231. The test is described as follows: Induction of mitochondrial membrane potential loss in human MDA-MB-231 cells cell population with mitochondrial membrane potential collapse by measuring green fluorescence at 8.6 uM incubated for 48 hrs by JC1 staining based flow cytometric analysis (reference value: 7.96%). In kind it is functional. In a few lines:
as §2

Test [11] deals with MDA-MB-231. The experiment in a line: Induction of apoptosis in human MDA-MB-231 cells assessed as viable cells at 8.6 uM incubated for 48 hrs by annexin V-FITC/PI based flow cytometric analysis (Rvb= 96.21%). In kind it is functional. As to conditions: MDA-MB-231, 48 h, read-out: Activity.
The test system of a further test is LNCaP. The test is described as follows: Antiproliferative activity against human LNCAP cells assessed as cell viability at >30.9 uM incubated for 48 hrs by methylene blue assay relative to control. In kind it is functional. The method, boiled down: as §4
In test [12] the test system is MDA-MB-231. The test is described as follows: Induction of cell cycle arrest in human MDA-MB-231 cells assessed as accumulation of cells at S phase at 8.6 uM incubated for 48 hrs by PI/RNase staining based flow cytometric analysis (reference value: 39.2%). In kind it is functional. In a few lines:
as §5

Test [13] relates to RAW264.7. The experiment in a line: Antiinflammatory activity in mouse RAW264.7 cells assessed as reduction in LPS-induced TNFalpha production at 0.8 to 3.1 uM preincubated with LPS for 24 hrs followed by compound addition and measured after 24 hrs by ELISA. In kind it is functional, cell-based. The method, boiled down: as §3
Test [14] relates to MDA-MB-231. The experiment in a line: Induction of apoptosis in human MDA-MB-231 cells assessed as increase in late apoptotic cells population incubated for 48 hrs by annexin V-FITC/PI based flow cytometric analysis. In kind it is functional, cell-based.
The test system of test [15] is MDA-MB-231. The experiment in a line: Induction of cell cycle arrest in human MDA-MB-231 cells assessed as accumulation of cells at G0/G1 phase at 17.3 uM incubated for 48 hrs by PI/RNase staining based flow cytometric analysis (reference value: 50.4%). In kind it is functional. The method, boiled down: as §5
For test [16], the system named is MDA-MB-231. The test is described as follows: Induction of apoptosis in human MDA-MB-231 cells assessed as late apoptotic cells at 17.3 uM incubated for 48 hrs by annexin V-FITC/PI based flow cytometric analysis (Rvb= 2.82%). In kind it is functional.
Test [17] concerns MDA-MB-231. The test is described as follows: Induction of cell cycle arrest in human MDA-MB-231 cells assessed as accumulation of cells at S phase at 17.3 uM incubated for 48 hrs by PI/RNase staining based flow cytometric analysis (reference value: 39.2%). In kind it is functional. In a few lines: as §5
Test [18] deals with MDA-MB-231. The experiment in a line: Induction of apoptosis in human MDA-MB-231 cells assessed as late apoptotic cells at 8.6 uM incubated for 48 hrs by annexin V-FITC/PI based flow cytometric analysis (Rvb= 2.82%). In kind it is functional.
The next test relates to MCF7. The test is described as follows: Antiproliferative activity against human MCF7 cells assessed as cell viability at 24.2 uM incubated for 48 hrs by methylene blue assay relative to control. In kind it is functional. As to conditions: MCF7, 48 h, read-out: Activity. The method, boiled down:
as §4

The test system of test [19] is MDA-MB-231. The test is described as follows: Induction of cell cycle arrest in human MDA-MB-231 cells assessed as accumulation of cells at G0/G1 phase at 12.4 uM incubated for 48 hrs by PI/RNase staining based flow cytometric analysis (reference value: 50.4%). In kind it is functional. The method, boiled down:
as §5

Test [20] deals with MDA-MB-231. The test is described as follows: Induction of mitochondrial membrane potential loss in human MDA-MB-231 cells cell population with mitochondrial membrane potential collapse by measuring green fluorescence at 17.3 uM incubated for 48 hrs by JC1 staining based flow cytometric analysis (reference value: 7.96%). In kind it is functional. In a few lines: as §2

Activity calls are given as the source filed them. The calls are words filed in the database; no cut-off is given here.

`CC(C)=CCc1c2c(c(O)c3c(=O)cc(-c4ccc(O)cc4)oc13)C=CC(C)(C)O2` [LAXIFOLIN]: the Activity result in the test with MDA-MB-231 [1] was “Dose-dependent effect”; in the test with MDA-MB-231 [2], 83.51%; in the test with HCT-116, 20%; in the test with MDA-MB-231 [5], “Dose-dependent effect”; with MDA-MB-231 [6], 12.89%; in the test on MDA-MB-231 [8] it was 11%. Further, the Activity with MDA-MB-231 [9] was 59.5%; in the test on MDA-MB-231 [10], 16.49%; with LNCaP it was 20%; in the test with MDA-MB-231 [12], 29.5%; in the test on MDA-MB-231 [14], “Dose-dependent effect”; with MDA-MB-231 [15], 63.3%. Further, the Activity was determined as 24.55% in the test on MDA-MB-231 [16]; 26.8% with MDA-MB-231 [17]; 9.8% with MDA-MB-231 [18]; 60.2% in the test on MDA-MB-231 [19]; 26.75% in the test with MDA-MB-231 [20]. In addition, the result in the test on RAW264.7 [3], in the test on MDA-MB-231 [4] and in the test on RAW264.7 [13] was Active. Besides, the viability at 12.4 µM in the test on MDA-MB-231 [7] worked out at 85.3%. Also, the viability at 8.6 µM with MDA-MB-231 [11] was 88.3%. Moreover, in the test with MCF7, the viability at 24.2 µM is 20%.
